Laboratory results as given in ChEMBL document CHEMBL1144562, “Synthesis of a new class of 2-anilino substituted nicotinyl arylsulfonylhydrazides as potential anticancer and antibacterial agents” (2007).
In brackets after ≈: the same amount, converted by molar mass.

What was measured:
COLO 205 = experiment: Antitumor activity against COLO205 cells; format: functional; details: Homo sapiens
TK-10 = experiment: Antitumor activity against TK10 cells; format: functional; details: Homo sapiens
Summary of the method: (§1)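 Tested in the NCI 60-human-tumour-cell-line panel at five concentrations, in 10-fold dilutions from 10^-4 to 10^-8 M. Three parameters were taken from the dose-response data, each as log10 of the molar concentration: GI50 (50% net growth inhibition), TGI (total growth inhibition) and LC50 (50% net cell death).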

[1] = Antitumor activity against HL60 (TB) cells; format: functional, HL-60(TB); details: Homo sapiens, HL-60
Summary of the method: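 NCI 60-cell-line in vitro screen (leukaemia subpanel). Compound tested at five 10-fold dilutions from 10^-4 to 10^-8 M. Dose-response parameters: GI50 (concentration giving 50% net growth inhibition), TGI (total growth inhibition) and LC50 (50% net cell death), each reported as log10 of molar concentration.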

[2] = test system: Staphylococcus epidermidis; experiment: Antibacterial activity against Staphylococcus epidermidis MTCC 435 after 18 hrs; format: functional; details: MTCC 435, 18 h
Summary of the method: (§2)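 Disc diffusion (Kirby–Bauer) on Mueller-Hinton agar inoculated with fresh bacteria at 1-5 × 10^4 cfu mL-1. Compounds were dissolved in DMF at a range of concentrations, and discs were placed in triplicate. Plates were incubated at 30 °C for 18 h. MIC was taken as the lowest concentration giving no visible bacterial growth on the plate.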

HOP-62 = experiment: Antitumor activity against HOP62 cells; format: functional; details: Homo sapiens
ACHN = experiment: Antitumor activity against ACHN cells; format: functional; details: Homo sapiens
DU-145 = experiment: Antitumor activity against DU145 cells; format: functional; details: Homo sapiens
U-251 = experiment: Antitumor activity against U251 cells; format: functional; details: Homo sapiens; summary of the method: as §1
CCRF-CEM = experiment: Antitumor activity against CCRF-CEM cells; format: functional; details: Homo sapiens
K562 = experiment: Antitumor activity against K562 cells; format: functional; details: Homo sapiens
T47D = experiment: Antitumor activity against T47D cells; format: functional; details: Homo sapiens; summary of the method: as §1
OVCAR-3 = experiment: Antitumor activity against OVCAR-3 cells; format: functional; details: Homo sapiens
PC-3 = experiment: Antitumor activity against PC3 cells; format: functional; details: Homo sapiens
HT-29 = experiment: Antitumor activity against HT29 cells; format: functional; details: Homo sapiens
Vibrio = experiment: Antibacterial activity against Vibrio species after 18 hrs; format: functional; summary of the method: as §2
SW-620 = experiment: Antitumor activity against SW620 cells; format: functional; details: Homo sapiens; summary of the method: as §1
A549 = experiment: Antitumor activity against A549 cells; format: functional; details: Homo sapiens
HCC 2998 = experiment: Antitumor activity against HCC2998 cells; format: functional; details: Homo sapiens
786-0 = experiment: Antitumor activity against 786-0 cells; format: functional; details: Homo sapiens
HOP-92 = experiment: Antitumor activity against HOP92 cells; format: functional; details: Homo sapiens
SNB-19 = experiment: Antitumor activity against SNB19 cells; format: functional; details: Homo sapiens; summary of the method: as §1
SN12C = experiment: Antitumor activity against SN12C cells; format: functional; details: Homo sapiens; summary of the method: as §1
RXF 393 = experiment: Antitumor activity against RXF393 cells; format: functional; details: Homo sapiens
M14 = experiment: Antitumor activity against M14 cells; format: functional; details: Homo sapiens
[3] = Antitumor activity against NCI-H322 cells; format: functional; details: Homo sapiens
KM12 = experiment: Antitumor activity against KM12 cells; format: functional; details: Homo sapiens
[4] = Antitumor activity against MALME 3M cells; format: functional; details: Homo sapiens
SNB-75 = experiment: Antitumor activity against SNB75 cells; format: functional; details: Homo sapiens; summary of the method: as §1
NCI-H226 = experiment: Antitumor activity against NCI-H226 cells; format: functional; details: Homo sapiens
OVCAR-4 = experiment: Antitumor activity against OVCAR4 cells; format: functional; details: Homo sapiens
MDA-MB-435 = experiment: Antitumor activity against MDA-MB-435 cells; format: functional; details: Homo sapiens
Bacillus subtilis = experiment: Antibacterial activity against Bacillus subtilis MTCC 441 after 18 hrs; format: functional; details: MTCC 441, 18 h; summary of the method: as §2
HCT-15 = experiment: Antitumor activity against HCT15 cells; format: functional; details: Homo sapiens
SK-MEL-28 = experiment: Antitumor activity against SK-MEL-28 cells; format: functional; details: Homo sapiens
SF-539 = experiment: Antitumor activity against SF539 cells; format: functional; details: Homo sapiens
UACC-257 = experiment: Antitumor activity against UACC257 cells; format: functional; details: Homo sapiens; summary of the method: as §1
UACC-62 = experiment: Antitumor activity against UACC62 cells; format: functional; details: Homo sapiens; summary of the method: as §1
OVCAR-8 = experiment: Antitumor activity against OVCAR8 cells; format: functional; details: Homo sapiens
SR = experiment: Antitumor activity against SR cells; format: functional; details: Homo sapiens; summary of the method: as §1
SF-268 = experiment: Antitumor activity against SF268 cells; format: functional; details: Homo sapiens
[5] = read-out: Log LC50 (the source's name) (converted)

O=C(NNS(=O)(=O)c1ccc(Cl)cc1Cl)c1cccnc1Nc1ccc(Cl)cc1
GI50 (COLO 205): 12 µM
LC50 (COLO 205): 49 µM
TGI (COLO 205; read-out: Log TGI (converted)): 24.5 µM
GI50 (TK-10): 28.8 µM
LC50 (TK-10): > 100 µM
TGI (TK-10; read-out: Log TGI (converted)): 85.1 µM
GI50 [1]: 24 µM
LC50 [1]: 83.2 µM
TGI ([1]; read-out: Log TGI (converted)): 44.7 µM
MIC [2]: 17 µg/mL (≈ 36 µM)
GI50 (HOP-62): 16.6 µM
CC50 (HOP-62; [5]): 85.1 µM
TGI (HOP-62; read-out: Log TGI (converted)): 38 µM
GI50 (ACHN): 29.5 µM
LC50 (ACHN): > 100 µM
TGI (ACHN; read-out: Log TGI (converted)): 93.3 µM
GI50 (DU-145): 41.7 µM
LC50 (DU-145): > 100 µM
TGI (DU-145; read-out: Log TGI (converted)): > 100 µM
GI50 (U-251): 34.7 µM
LC50 (U-251): > 100 µM
TGI (U-251; read-out: Log TGI (converted)): 100 µM
LC50 (CCRF-CEM): > 100 µM
GI50 (CCRF-CEM; read-out: GI50): 6.62 µM
TGI (CCRF-CEM; read-out: Log TGI (converted)): > 100 µM
GI50 (CCRF-CEM; read-out: pGI50 (converted)): 6.61 µM
GI50 (K562): 12.9 µM
LC50 (K562): 50.1 µM
TGI (K562; read-out: Log TGI (converted)): 25.7 µM
GI50 (T47D): 10.7 µM
CC50 (T47D; [5]): > 100 µM
TGI (T47D; read-out: Log TGI (converted)): 51.3 µM
GI50 (OVCAR-3): 20.4 µM
CC50 (OVCAR-3; [5]): > 100 µM
TGI (OVCAR-3; read-out: Log TGI (converted)): > 100 µM
GI50 (PC-3): 23.4 µM
LC50 (PC-3): > 100 µM
TGI (PC-3; read-out: Log TGI (converted)): 81.3 µM
GI50 (HT-29): 22.9 µM
LC50 (HT-29): > 100 µM
TGI (HT-29; read-out: Log TGI (converted)): 53.7 µM
MIC (Vibrio): 14 µg/mL (≈ 29.7 µM)
GI50 (SW-620): 28.2 µM
CC50 (SW-620; [5]): > 100 µM
TGI (SW-620; read-out: Log TGI (converted)): > 100 µM
GI50 (A549): 24.5 µM
LC50 (A549): > 100 µM
TGI (A549; read-out: Log TGI (converted)): 70.8 µM
GI50 (HCC 2998): 13.5 µM
LC50 (HCC 2998): 61.7 µM
TGI (HCC 2998; read-out: Log TGI (converted)): 28.8 µM
GI50 (786-0): 19.5 µM
LC50 (lethal concentration, 50%) (786-0): > 100 µM
TGI (786-0; read-out: Log TGI (converted)): 49 µM
GI50 (HOP-92): 14.8 µM
CC50 (HOP-92; [5]): > 100 µM
TGI (HOP-92; read-out: Log TGI (converted)): 40.7 µM
GI50 (SNB-19): 26.9 µM
CC50 (SNB-19; [5]): > 100 µM
TGI (SNB-19; read-out: Log TGI (converted)): 100 µM
GI50 (SN12C): 31.6 µM
LC50 (SN12C): > 100 µM
TGI (SN12C; read-out: Log TGI (converted)): > 100 µM
GI50 (RXF 393): 17 µM
LC50 (RXF 393): > 100 µM
TGI (RXF 393; read-out: Log TGI (converted)): 43.7 µM
GI50 (M14): 19.1 µM
LC50 (M14): 79.4 µM
TGI (M14; read-out: Log TGI (converted)): 38.9 µM
GI50 [3]: 14.8 µM
CC50 [3, 5]: > 100 µM
TGI ([3]; read-out: Log TGI (converted)): 40.7 µM
GI50 (KM12): 13.8 µM
CC50 (KM12; [5]): 58.9 µM
TGI (KM12; read-out: Log TGI (converted)): 28.8 µM
GI50 [4]: 34.7 µM
CC50 [4, 5]: > 100 µM
TGI ([4]; read-out: Log TGI (converted)): 34.7 µM
GI50 (SNB-75): 22.4 µM
CC50 (SNB-75; [5]): > 100 µM
TGI (SNB-75; read-out: Log TGI (converted)): 85.1 µM
GI50 (NCI-H226): 24 µM
CC50 (NCI-H226; [5]): > 100 µM
TGI (NCI-H226; read-out: Log TGI (converted)): 58.9 µM
GI50 (OVCAR-4): 28.8 µM
LC50 (lethal concentration, 50%) (OVCAR-4): > 100 µM
TGI (OVCAR-4; read-out: Log TGI (converted)): > 100 µM
GI50 (MDA-MB-435): 27.5 µM
LC50 (MDA-MB-435): > 100 µM
TGI (MDA-MB-435; read-out: Log TGI (converted)): 81.3 µM
MIC (Bacillus subtilis): 15 µg/mL (≈ 31.8 µM)
GI50 (HCT-15): 33.1 µM
LC50 (HCT-15): 100 µM
TGI (HCT-15; read-out: Log TGI (converted)): > 100 µM
GI50 (SK-MEL-28): 35.5 µM
LC50 (SK-MEL-28): > 100 µM
TGI (SK-MEL-28; read-out: Log TGI (converted)): > 100 µM
GI50 (SF-539): 19.1 µM
LC50 (SF-539): > 100 µM
TGI (SF-539; read-out: Log TGI (converted)): 44.7 µM
GI50 (UACC-257): 22.9 µM
LC50 (UACC-257): > 100 µM
TGI (UACC-257; read-out: Log TGI (converted)): 60.3 µM
GI50 (UACC-62): 21.9 µM
LC50 (UACC-62): > 100 µM
TGI (UACC-62; read-out: Log TGI (converted)): 75.9 µM
GI50 (OVCAR-8): 26.9 µM
CC50 (OVCAR-8; [5]): > 100 µM
TGI (OVCAR-8; read-out: Log TGI (converted)): 74.1 µM
GI50 (SR): 14.8 µM
LC50 (SR): 97.7 µM
TGI (SR; read-out: Log TGI (converted)): 38 µM
GI50 (SF-268): 36.3 µM
LC50 (SF-268): > 100 µM
TGI (SF-268; read-out: Log TGI (converted)): 100 µM
